In article PMC6467359 (Toxicological Research, 2019):
Where two headings read alike, the source gives them in different places.

Experiments:
[1] = system: ovarian cancer cell line A2780; conditions: read-out: half maximal inhibitory concentration (IC50); A2780 ref 9; cited from earlier work
SKOV-3 cells [2] = experiment: Cell cycle analysis by PI staining and flow cytometry; type: cell-based, human
caspase-9 = experiment: Caspase-9 colorimetric activity assay in treated SKOV-3 cells; type: cell-based, human; conditions: SKOV-3, 24 hr
In short: (§1)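 SKOV-3 cells (McCoy's 5A, 10% FCS, 37°C, 5% CO2) were seeded at 5 × 10^5 in 5 mL flasks overnight, then treated in 0.1% DMSO vehicle (DMSO-only control) for 12 and 24 hr. Cells were trypsinized and lysed on ice, and 100 μg protein was taken per well. Reactions used 10 mM DTT final and caspase-specific colorimetric substrate, 37°C for 1–2 hr, read at 400–405 nm. Done in triplicate.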

SKOV-3 cells [3] = experiment: MTT assay of cell viability and proliferation, SKOV-3; type: cell-based, human; conditions: for cytotoxicity to SKOV-3 cells relative to apigenin: ratio of IC50 values
In short: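 SKOV-3 cells were seeded at 5 × 10^3 cells/well in McCoy's 5A with 10% FCS, cultured overnight, then exposed to a range of concentrations, or to 0.1% DMSO control, for 24, 48 and 72 hr. MTT was added for 3 hr, formazan was dissolved in DMSO, and A560 was read. Viability was expressed relative to control, and IC50 was read from the plot of % viable cells versus concentration; three independent repeats.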

WI-38 cells = experiment: MTT assay of cell viability, WI-38 lung fibroblasts; type: cell-based, human; conditions: for IC50: read-out: IC50 value, WI-38 cells
In short: (§2)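 Untransformed human fibroblasts (CCD-986Sk skin, WI-38 lung) in MEM with 10% FCS were seeded at 1 × 10^4 cells/well, cultured overnight, then exposed to graded concentrations, or to 0.1% DMSO control, for 24 hr at 37°C, 5% CO2. MTT was added for 3 hr, formazan was dissolved in DMSO, and A560 was read. Survival was expressed relative to control, and IC50 was taken from the viability-versus-concentration plot; three independent repeats.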

CCD-986Sk cells = experiment: MTT assay of cell viability, CCD-986Sk skin fibroblasts; type: cell-based, human; conditions: for toxicity to CCD-986Sk cells: 24 hr of exposure
In short: as §2

SKOV-3 cells [4] = experiment: Cell imaging; type: cell-based, human; conditions: for morphological change of treated SKOV-3 cells: 48 hr, 200× magnification, α-mangostin 7.309 μM, apigenin 18.502 μM, doxorubicin 0.431 μM
BCL2 = experiment: RT-qPCR transcript expression in SKOV-3 cells, BCL2; type: cell-based, human; conditions: SKOV-3, 24 hr, 18.502 μM, p < 0.01
In short: (§3)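 SKOV-3 cells were seeded at 5 × 10^5 in 5 mL flasks and treated for 24 hr in 0.1% DMSO (vehicle control). Total RNA was column-extracted. One-step SYBR RT-qPCR used 20 ng RNA and 0.4 μM each primer: RT at 42°C for 5 min, 95°C for 10 s, then 40 cycles of 95°C 10 s / 60°C 30 s, with melt-curve check. Expression was normalised to GAPDH and compared with control; three independent repeats, one-way ANOVA with Tukey test.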

caspase-3 = experiment: Caspase-3 colorimetric activity assay in treated SKOV-3 cells; type: cell-based, human; conditions: α-mangostin 7.309 μM
In short: as §1

ES2 ovarian cancer cells = conditions: 0.033–1.0 mg/mL, 24 hr of exposure ref 10; cited from earlier work
[5] = system: SKOV-3 ovarian cancer cells; conditions: 0.033–1.0 mg/mL, 24 hr of exposure ref 10; cited from earlier work
NFκB = experiment: RT-qPCR transcript expression in SKOV-3 cells, NFκB; type: cell-based, human; conditions: SKOV-3, 24 hr, 7.309 μM
COX2 = experiment: RT-qPCR transcript expression in SKOV-3 cells, COX2; type: cell-based, human; conditions: SKOV-3, 24 hr, 7.309 μM, p < 0.05
In short: as §3

[6] = Homo sapiens, SK-OV-3, 24 h, read-out: IC50 value at an incubation time of 24 hr
[7] = Homo sapiens, SK-OV-3, 48 h, read-out: IC50 value at an incubation time of 48 hr
[8] = Homo sapiens, SK-OV-3, 72 h, read-out: IC50 value at an incubation time of 72 hr

Question: With `CCCCCCCCC(OCCC(C)C)c1ccc2c(c1OC)/C(=N/O)C=C/C2=N\O` (stereo not shown) [(1E,4E)-6-(1-(isopentyloxy)nonyl)-5-methoxynaphthalene-1,4-dione dioxime] as the compound, how does the IC50 [1] read?
Answer: Its IC50 is 8.26 ± 0.22 µM.

Question: For `O=c1cc(-c2ccc(O)cc2)oc2cc(O)cc(O)c12` [Apigenin], which “cell cycle arrest (G2/M phase)” value (SKOV-3 cells [2]; SKOV-3, after 48 hr of exposure, 18.502 μM) is on record?
Answer: Its value is “likewise arrested the cells”.

Question: And the “caspase-9 level (activity) vs control” value (caspase-9)?
Answer: The value was “statistically significant (p < 0.01)”.

Question: And the IC50 (SKOV-3 cells [3]; [6])?
Answer: Its IC50 is 26.5 ± 6.02 µM.

Question: And the IC50 (SKOV-3 cells [3]; [7])?
Answer: Its IC50 is 21.2 ± 5.25 µM.

Question: And the IC50 (SKOV-3 cells [3]; [8])?
Answer: The IC50 was 18.2 ± 3.1 µM.

Question: And the IC50 (WI-38 cells; Homo sapiens, WI-38, 24 h)?
Answer: Its IC50 is 36.9 ± 0.971 µM.

Question: What about the “concentration nontoxic to the cells” value (WI-38 cells; WI-38, 24 hr) of the same compound?
Answer: The value was “up to 27.753 μM”.

Question: And the “concentration that did not affect cell growth” value (WI-38 cells; WI-38, 24 hr)?
Answer: The value was 1156 to 2313 nM.

Question: What about the “toxicity to CCD-986Sk cells” value (CCD-986Sk cells) of the same compound?
Answer: Its value is “nontoxic”.

Question: And the cell survival (CCD-986Sk cells; CCD-986Sk, 24 hr, 92.510 μM)?
Answer: Its cell survival is 70%.

Question: And the relative cell survival (CCD-986Sk cells; CCD-986Sk, 24 hr, 1.156–55.506 μM)?
Answer: Its relative cell survival is 100%.

Question: What about the “morphological change of treated SKOV-3 cells” value (SKOV-3 cells [4]) of the same compound?
Answer: The value was “Cell shrinkage”.

Question: What about the “BCL2 transcript expression level relative to control” value (BCL2) of the same compound?
Answer: Its value is “upregulation was significant”.

Question: With `COc1cccc2c1C(=O)c1c(O)c3c(c(O)c1C2=O)C[C@@](O)(C(=O)CO)C[C@@H]3O[C@H]1C[C@H](N)[C@H](O)[C@H](C)O1` [Doxorubicin, reference compound] as the compound, how does the IC50 (SKOV-3 cells [3]; [6]) read?
Answer: Its IC50 is 0.534 ± 0.084 µM.

Question: What about the IC50 (SKOV-3 cells [3]; [7]) of the same compound?
Answer: Its IC50 is 0.343 ± 0.023 µM.

Question: And the IC50 (SKOV-3 cells [3]; [8])?
Answer: Its IC50 is 0.117 ± 0.008 µM.

Question: What about the IC50 (WI-38 cells; Homo sapiens, WI-38, 24 h) of the same compound?
Answer: Its IC50 is 0.604 ± 0.156 µM.

Question: And the “toxicity to CCD-986Sk cells” value (CCD-986Sk cells)?
Answer: The value was “did not affect the growth”.

Question: And the “morphological change of treated SKOV-3 cells” value (SKOV-3 cells [4])?
Answer: Its value is “some cell blebbing”.

Question: What about the “caspase-3 activity vs control” value (caspase-3; SKOV-3, 24 hr, apigenin 18.502 μM, doxorubicin 0.431 μM) of the same compound?
Answer: Its value is “not significant”.

Question: Which effect on proliferation (ES2 ovarian cancer cells) does the source give for `CC(=O)OCON=[N+]([O-])NCC(C)C` [O^2-(acetoxymethyl)-1-(iso-butylamino)diazen-1-ium-1,2-diolate] here?
Answer: Its effect on proliferation is “reduced the proliferation”.

Question: And the effect on proliferation [5]?
Answer: The effect on proliferation was “reduced the proliferation”.

Question: Which results are given for `CC(=O)OCO/N=[N+](\[O-])NC(C)C` [O^2-(acetoxymethyl)-1-(isopropylamino)diazen-1-ium-1,2-diolate]?
Answer: effect on proliferation (ES2 ovarian cancer cells): reduced the proliferation; effect on proliferation [5]: reduced the proliferation

Question: What does the source list for `COc1c(O)cc2oc3cc(O)c(CC=C(C)C)c(O)c3c(=O)c2c1CC=C(C)C` [α-Mangostin]?
Answer: cell cycle arrest (SKOV-3 cells [2]; SKOV-3, after 24 hr of exposure, 7.309 μM): induced arrest at the G2/M phase; NFκB transcript expression level relative to control (NFκB): remained the same as in the control cells; COX2 transcript expression level relative to control (COX2): upregulation was significant; cytotoxicity to SKOV-3 cells relative to apigenin (SKOV-3 cells [3]; 24 hr): 10.8 fold; cytotoxicity to SKOV-3 cells relative to apigenin (SKOV-3 cells [3]; 72 hr): 5.9 fold; IC50 (SKOV-3 cells [3]; read-out: IC50 value at an incubation time of 24 hr, SKOV-3 cells, MTT, 24 hr): 2.47 ± 0.338 µM; IC50 (SKOV-3 cells [3]; read-out: IC50 value at an incubation time of 48 hr, SKOV-3 cells, MTT, 48 hr): 2.98 ± 0.054 µM; IC50 (SKOV-3 cells [3]; read-out: IC50 value at an incubation time of 72 hr, SKOV-3 cells, MTT, 72 hr): 3.06 ± 0.349 µM; IC50 (WI-38 cells; 24 hr of treatment, MTT): 1.5 ± 0.464 µM; concentration safe for CCD-986Sk skin fibroblasts (CCD-986Sk cells; 24 hr): less than 6.091 μM; cytotoxicity in CCD-986Sk cells, fold less than in SKOV-3 cells (CCD-986Sk cells; 24 hr): about 4 fold; IC50 (CCD-986Sk cells; read-out: IC50 value, CCD-986Sk cells, 24 hr of treatment, MTT): 9.8 ± 3.17 µM; morphological change of treated SKOV-3 cells (SKOV-3 cells [4]): mostly damaged; effect at the small-scale IC50 value in larger-scale cultures (SKOV-3 cells [4]; SKOV-3, 5 × 10^5 cells in 5 mL, T25 flasks): not effective at all; caspase-3 activity vs control (caspase-3; SKOV-3, 12 hr): significantly (p < 0.05) increased
